Screening results as filed in PubChem.
APP 5'UTR act – activators of APP 5'UTR luciferase reporter, primary screen, SH-SY5Y cells | SH-SY5Y APP 5'UTR luciferase reporter, luminescence; zero percent = DMSO vehicle wells | actives 1% (n = 190,000) | activation, % at 2 µM;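 active means activation above a set limit, based on mean plus 3 SD of controls, cut at about 140% in these data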
FLuc inh counter – firefly luciferase enzyme inhibitors, primary screen, artefact control for luciferase-based inhibitor screens, biochemical, luminescence, ATPLite. AID 1006, 2008. inhibition, % at 10 µM. 10 min. actives 1.5% (n = 200,000). Luciferin 4-monooxygenase (Photinus pyralis), P08659;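 active means inhibition above about 50% when tested at 10 µM, limit read from the data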
Target sequence (P08659 whole entry, looked up): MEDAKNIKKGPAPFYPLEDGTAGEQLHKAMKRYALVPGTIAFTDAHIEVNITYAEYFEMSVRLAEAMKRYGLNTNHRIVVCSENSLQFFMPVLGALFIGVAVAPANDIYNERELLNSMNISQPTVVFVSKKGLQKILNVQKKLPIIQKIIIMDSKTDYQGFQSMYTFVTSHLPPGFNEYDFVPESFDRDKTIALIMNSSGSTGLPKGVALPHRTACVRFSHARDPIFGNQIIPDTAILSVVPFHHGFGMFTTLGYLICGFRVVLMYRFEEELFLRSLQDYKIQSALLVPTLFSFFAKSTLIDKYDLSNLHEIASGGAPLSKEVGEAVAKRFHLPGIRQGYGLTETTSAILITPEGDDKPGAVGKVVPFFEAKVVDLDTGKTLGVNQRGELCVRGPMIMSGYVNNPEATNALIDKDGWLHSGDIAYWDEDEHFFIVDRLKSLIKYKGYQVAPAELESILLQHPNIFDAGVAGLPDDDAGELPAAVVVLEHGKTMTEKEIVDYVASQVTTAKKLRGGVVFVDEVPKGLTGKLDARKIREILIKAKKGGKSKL
FLuc stim CS – FLuc activators, initial screening, artefact control for FLuc-dependent activation tests, biochemical, ATPlite luminescence | 200,000 tested, under 10 active | ATPlite luciferase biochemical, 10 min; 0 = ATP-free wells, 1 = DMSO control | activation factor at 10 µM | Luciferin 4-monooxygenase (Photinus pyralis), P08659;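 active means luciferase activation factor, scaled between plate controls, of at least 2 with compound at 10 µM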
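Material: Luciferase/luciferin reagent mix | Doses: Test compounds dosed from 2 mM stocks in 100% DMSO | Timing: 10 min incubation after luciferase reagent addition, room temperature | Measured by: Luminescence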
Pf gamet viab – late stage P. falciparum gametocyte viability inhibitors, primary screen, ATP luminescence, HTS; inhibition, % at 10.9 µM; P. falciparum stage V gametocytes, 24 h; actives 0.065% (n = 150,000);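 active means inhibition above the mean plus 3 SD of compounds within the control limits, set per campaign, cut at about 38% in these data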
NF-kB expr up – activators of NF-kB expression in neurons, primary screen, cell-based, HTS; human neuronal cells, NF-kB reporter expression; hits give high values; fold change at 12.5 µM; actives 1.6% (n = 190,000); AID 1239, 2008; in the data active means fold change above about 3.3
STAT1 activator – STAT1 signaling activators, primary screen, cell-based, HTS, luciferase reporter | activation (% of control), % at 5.5 µM | actives 2.6% (n = 200,000) | NIH 3T3 STAT1-luciferase reporter, IFN-gamma, luminescence; 100% = IFN-gamma alone, no compound;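 active means activation above the screen-wide mean activation plus 3 SD, cut at about 130% in these data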
Of the large screens only hits and unclear results are named; the others gave an inactive call. Rows were chosen to be rich in hits. Some 3.5% of all compounds tested hit in one or more screens of this group.

COc1ccc(OC)c(NC(=S)N2CCC(C(O)(c3ccccc3)c3ccccc3)CC2)c1	Pf gamet viab 57
COCCn1c(C)cc(C(=O)CSc2nnc(C)s2)c1C	FLuc inh counter 70 (no result: Pf gamet viab)
O=C(Nc1nccs1)c1ccc(S(=O)(=O)N2CCOCC2)cc1	none
Oc1cc(NCc2cccnc2)ccc1-c1nc2ccccc2o1	APP 5'UTR act 155, STAT1 activator 134
Cn1cnnc1SCC(=O)NC(=O)NC1CCCC1	none (no result: Pf gamet viab)
O=C(c1ccc2c(c1)OCCCO2)c1cccs1	APP 5'UTR act 140, NF-kB expr up 4
CCONC(=O)Nc1ccccc1	none (no result: Pf gamet viab)
CSc1ccc(/C=C/C(=O)c2ccc(NC(C)=O)cc2)cc1	none (no result: Pf gamet viab)
Clc1ccc2[nH]c(-c3ccccc3)cc2c1	NF-kB expr up 3.9, STAT1 activator 138
CCc1nc2sc3c(=O)n(N)cnc3c2c2c1COC(C)(C)C2	none (no result: Pf gamet viab)
COC(=O)c1ccc(NN=Nc2ccc(C)cc2)cc1	STAT1 activator 137 (no result: Pf gamet viab)
CCOc1ccc(OCc2cccc(C(=O)N3CCCC3)c2)cc1	none (no result: Pf gamet viab)
COc1cc(C2Nc3ccccc3C(=O)N2c2ccc(Cl)cc2)c(Cl)cc1OCC(=O)O (configuration not stated)	STAT1 activator 138
COc1ccc(/C=C2\SC(=N)N(c3nccs3)C2=O)cc1OC	FLuc inh counter 77
O=C(OCC(F)(F)F)c1cccc(COc2ccc3ccccc3c2)c1	NF-kB expr up 8.1
O=C(Cc1ccccc1)NC(NCCc1ccccc1)C(Cl)(Cl)Cl (configuration not stated)	none (no result: Pf gamet viab)
O=c1c2c(nc3nc(NCc4ccccc4Cl)[nH]n13)CCC2	none
O=C(NC(=S)NN1CCCCC1c1cccnc1)c1ccc(Cl)cc1Cl (configuration not stated)	none (no result: APP 5'UTR act, FLuc inh counter, FLuc stim CS, NF-kB expr up, STAT1 activator)
COCCOC(=O)c1[nH]c2c(c1C)C(=O)CC(c1ccccc1)C2 (configuration not stated)	NF-kB expr up 3.8 (no result: Pf gamet viab)
Cc1cc(N2CCC(C)CC2)nc2cccc(O)c12	NF-kB expr up 4.5 (no result: Pf gamet viab)
CCOc1cc(-c2nc(-c3ccccc3OC)no2)cc(OCC)c1OCC	none
Cc1cc(C(=O)Nc2cnc3ccccc3c2)ccc1[N+](=O)[O-]	APP 5'UTR act 204, STAT1 activator 137
CCCCN1CCCC1CNC(=O)c1cc(C#N)c2ccccc2c1OC (configuration not stated)	none (no result: APP 5'UTR act, Pf gamet viab, NF-kB expr up, STAT1 activator)
CC(=O)N1CCN(S(=O)(=O)c2cccc(C(=O)Nc3nccs3)c2)CC1	STAT1 activator 130.6
Cc1nc2ccccc2c2oc(C(=O)N3CCc4ccccc43)cc12	none (no result: Pf gamet viab)
COC(=O)c1ccc(NC(=O)CSCc2ccc(C)cc2)cc1	none (no result: Pf gamet viab)
Cn1c(=O)c2c(nc(CN3CCN(CCO)CC3)n2Cc2cccc3ccccc23)n(C)c1=O	NF-kB expr up 4.3
O=C(CCc1c[nH]c2ccccc12)NC1CC1	none (no result: Pf gamet viab)
C=CCC[C@H](Cc1ccc(F)cc1)C(=O)OC[C@@H](NC(=O)[C@H](CC=C)CC(=O)NCCO)c1ccccc1	none (no result: APP 5'UTR act, FLuc inh counter, FLuc stim CS, NF-kB expr up, STAT1 activator)
CCOC(=O)c1c(C)oc2c1c(CN1CCN(C(=O)OCC)CC1)c(O)c1ccccc12	APP 5'UTR act 157, NF-kB expr up 4.3
COc1cc(/C=C/[N+](=O)[O-])ccc1OCc1cccc(C(=O)O)c1	NF-kB expr up 4.4 (no result: Pf gamet viab)
OC1CCC(NC(=S)Nc2ccc(SC(F)F)cc2)CC1 (configuration not stated)	STAT1 activator 129
COc1ccc(CNc2nc3c(c(=O)n(Cc4ccc(Cl)cc4)c(=O)n3C)n2C)cc1	none
O=C(Nc1ccc2c(c1)OCCO2)c1ccc(Cl)c([N+](=O)[O-])c1	none
COc1ccc(-c2cn3ccc4ccccc4c3n2)cc1	APP 5'UTR act 217, FLuc inh counter 68, NF-kB expr up 14
O=C(CNC(=O)c1ccccc1Br)N/N=C/c1ccc(O)cc1	none
Brc1ccc(Oc2ncc(CN3CCOCC3)s2)cc1	none
Oc1c(C=Nc2ccccc2)sc2ccccc12	FLuc inh counter 95, NF-kB expr up 4.6
Cc1cc(Cl)nc(Cl)c1C(=O)N1CCOCC1	none
CN1C(=O)/C(=C2\SC(N3CCCCCC3)=NC2=O)c2ccccc21	FLuc inh counter 79.1
O=C1NC(=S)N/C1=C/C=C/c1ccccc1	STAT1 activator 134 (no result: Pf gamet viab)
Cc1ccc2nc(-c3ccc(SCC(=O)N4CCc5ccccc54)nc3)[nH]c2c1	FLuc inh counter 78, STAT1 activator 131
COc1ccc2c(CSc3nc4nc(C)cc(C)n4n3)cc(=O)oc2c1	NF-kB expr up 4.2
Cc1ccsc1/C=N\NC(=O)c1ccc2c(c1)OCO2	FLuc inh counter 77, NF-kB expr up 4.3
C/C(=N\NC(=O)c1ccccn1)C12CC3CC(CC(C3)C1)C2	STAT1 activator 150 (no result: Pf gamet viab)
Cc1ccc(C)c(-n2[nH]c3c4c(ccc3c2=O)C(=O)c2ccccc2C4=O)c1	none (no result: APP 5'UTR act, Pf gamet viab)
O=C(CSc1nnc(C2CC2)n1-c1ccccc1)NCCc1ccccc1	none
Cc1ccccc1C(=O)NNC(=O)c1ccc(F)cc1	none (no result: Pf gamet viab)
O=C(Nc1nc2ccsc2c(=O)s1)C1CCC1	none (no result: APP 5'UTR act, FLuc inh counter, FLuc stim CS, NF-kB expr up, STAT1 activator)
CCOC(=O)C1(CCOc2ccccc2)CCN(Cc2ccncc2)CC1	none
CN=Cc1sc2ccccc2c1O	none
O=C(COc1ccc([N+](=O)[O-])cc1)NCCC1=CCCCC1	none (no result: Pf gamet viab)
Cc1nnc(N/N=C/c2cccc(OCc3ccc(Cl)c(Cl)c3)c2)n1N	STAT1 activator 140
O=C(O)c1cccc(N/N=C/c2cccs2)c1	NF-kB expr up 15
Cn1cccc1C(=O)OCc1cc(Cl)cc2c1OCOC2	STAT1 activator 145 (no result: Pf gamet viab)
Cc1ccccc1Nc1c(-c2ccc(N3CCOCC3)cc2)nc2ncccn12	FLuc inh counter 59
Cc1c(C(=O)Nc2ccccn2)oc2ccccc12	APP 5'UTR act 153, NF-kB expr up 4.5 (no result: Pf gamet viab)
CCN1C(=O)[C@@H]2[C@@H](c3ccc(SC4CCCCC4)c(OC)c3)N3CCCC[C@@]3(C(=O)OC)[C@@H]2C1=O	none (no result: APP 5'UTR act, FLuc inh counter, FLuc stim CS, NF-kB expr up, STAT1 activator)
O=C(Nc1ccc(C(F)(F)F)cc1)c1ccccc1Br	STAT1 activator 129
COc1cc(C=O)ccc1OCCCOc1ccccc1C(=O)O	STAT1 activator 147.9
COC(=O)c1ccc(NC(=O)CCN2CCCCC2)cc1	none
Cc1ccc(C(=O)/C=C\NCc2ccccc2)cc1	STAT1 activator 130
